# Source: the EternaBench riboswitch data
# Tested on: MS2 coat protein
# Assay: apparent Kd, MS2 coat protein; higher = weaker binding; RNA-MaP array
# How it was run: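 The designed RNAs, transcribed from sequenced DNA templates on an Illumina sequencing chip, were incubated with fluorescently labeled MS2 coat protein at room temperature. Protein ranged from 1.5 nM to 3 μM, with 0.8–1.5 h incubation at the lowest and 10–20 min at the highest concentrations, in Tris-HCl pH 7.5 buffer with KCl, MgCl2, BSA, DTT, tRNA and Tween20, with or without input ligand. The median of per-cluster binding-curve fits gives the apparent Kd, and designs measured on fewer than 10 clusters were excluded.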
# [1] = designed as: ON switch for flavin mononucleotide, no ligand
# [2] = ligand present: flavin mononucleotide, designed as: ON switch for flavin mononucleotide
# [3] = designed as: OFF switch for flavin mononucleotide, no ligand
# [4] = ligand present: flavin mononucleotide, designed as: OFF switch for flavin mononucleotide
# [5] = designed as: ON switch for tryptophan, no ligand
# [6] = ligand present: tryptophan, designed as: ON switch for tryptophan
# [7] = designed as: ON switch for theophylline, no ligand
# [8] = ligand present: theophylline, designed as: ON switch for theophylline
Sequence,apparent Kd [3] [µM],apparent Kd [4] [µM],also measured
UGAAUACAUGAGGAUCACCCAUGUUACGACCUCACAGGAUAUCAGAUAAAGGCUCUCAUCUGAGAAGGGUGGCUCC,,,apparent Kd [1]: 0.0633 µM; apparent Kd [2]: 0.0388 µM
AGGAAAGAAGAAGGAUAUCAGUUACGGACAUGAGGAUCACCCAUGUACGUAGGGUGAACCCUGAUUGAGAAGGUCUGUGUUUUA,,,apparent Kd [1]: 0.0231 µM; apparent Kd [2]: 0.0134 µM
UCUCUUAAAGCAGGAUAUGAAAUCCACCAGGAAUCAGAAGGGCUCAACGUUACAUGAGGAUCACCCAUGUCCCUUAUGACAAUA,0.00783,0.00935,
AUUAACAUGAGGAUCACCCAUGUUUGUCUCCGAGGACCGGUACGGCCGCCACUCGCAGGUUGGAGUCGCUAUAUGGGCGUUCACU,,,apparent Kd [5]: 0.0446 µM; apparent Kd [6]: 0.0349 µM
CUCGUGUUAGGAUAUGACGUCCCGCGCUCCGUUAACUAAUUUCAGAAGGAACAUGAGGAUCACCCAUGUUGGUG,0.15,0.0597,
GGAAUGUGAGGAUAUGUUAAGAAGGCGCGACGUUGGGAGACACAGAAGGCACAUGAGGAUCACCCAUGUUAUGA,0.0232,0.0311,
AAAGGUUGAGGAUAUCAUCCUCCAAACAUGAGGAUCACCCAUGUUGAUCUUCACGUACGAUGAGAAGGCAACACCU,0.585,0.683,
ACGCGUUCACAGAAGGCCUACAAAAUUACAUUAGGAGGAUAUGUUACAUGAGGAUCACCCAUGUCAUGGCUGUGUCUCGGUAUC,0.0308,0.0414,
GGAUCGCUCUACAUGAGGAUCACCCAUGUGACUGAGCUAGAUAGAAGGAGAUGGCGAAAUACUUUCUAGGAUAUAUUGUAGCUA,0.00805,0.00808,
CGACAGCACAUAGGAUAUCAGCAAGAACUAACAUGAGGAUCACCCAUGUAUGGAUGAACAUAAAAUGAGAAGGAAGGCGAAUUA,,,apparent Kd [1]: 0.0222 µM; apparent Kd [2]: 0.0179 µM
CCUUUAGAUGUGAGGAUAUGUACUUGACUUUCAUGACAGAAGGCACAUGAGGAUCACCCAUGUAGUGUCAUUGG,0.0104,0.0364,
GCCGCCGGUGCUUCAUUCCCUGAGCGACGGCGAGGACCGGUACGGCCGCCACUCGGCUCGGUACAUGAGGAUCACCCAUGUCUUU,,,"apparent Kd (designed as: OFF switch for tryptophan, no ligand): 0.0447 µM; apparent Kd (ligand present: tryptophan, designed as: OFF switch for tryptophan): 0.0546 µM"
UAACAUUGCUAGAAGGGCGGUCAUCAGAUGGCCGCAGGAUAUAGACAUGAGGAUCACCCAUGUGAAGGGCAGGUUGUUCUAGUU,,,apparent Kd [1]: 0.0181 µM; apparent Kd [2]: 0.0225 µM
AGGAAUGUCACGGCCGCCACUGACGCUAAAAUGGGCUCGAGCCGACAUGAGGAUCACCCAUGUUCCAGGACCGGGUGAAUCCUGG,,,apparent Kd [5]: 0.174 µM; apparent Kd [6]: 0.123 µM
CCAGAUUUAGGAUAUACAUGAGGAUCACCCAUGUGGGAUUUAGUGCGGUUUAUGCAACGUAGAAGGAAAUCAGG,0.0316,0.0714,
GCUGAUAUCAAGAAGGCGAUCAGGGAAUAAGAGACAUGAGGAUCACCCAUGUACGCCAUUUGUAUCGAGGAUAUUGAAAAUAGG,,,apparent Kd [1]: 0.0244 µM; apparent Kd [2]: 0.00742 µM
UGCCAGGCACAGAAGGUAGCGUGUCCUCAAGACAUGAGGAUCACCCAUGUGGAAAGAUUAAGACCUAAGGAUAUGUGUAUCACC,0.143,0.0939,
CGAUUACAUGAGGAUCACCCAUGUCAGGAUAUAAUUUGCACAGCCGGGCAGGCCGUGGUUAGAAGGGACGUACA,0.00909,0.00875,
GGACGCCAUAUAGAGGAUAUUAAUGUCGACACAUGAGGAUCACCCAUGUCCCACUCGGGCGAACAUAAGAAGGCUAAUCAGACGUA,,,apparent Kd [1]: 0.0145 µM; apparent Kd [2]: 0.0105 µM
AUGUUCGUAAAGAAGGAUCAGGUGAUAUAUGUCAACAUGAGGAUCACCCAUGUGCGGGACGUAAGAUAGGAUAUUUGAGAUCAU,0.0143,0.0108,
CAGUUACUGUAGAAGGAUAUCAUUAAUACGGAUAUAGGAUAUACUCCGGGUGGAAUCGUGAACAUGAGGAUCACCCAUGUUUCG,0.0102,0.0086,
ACUCCACAUGAGGAUCACCCAUGUUAUAAGUAGGUAGGAUAUCACACAAACUUACAUGGAUGAGAAGGACCGGUCC,,,apparent Kd [1]: 0.328 µM; apparent Kd [2]: 0.21 µM
AGCUAUUUUUGGGAGGAUAUUAUGAGCAGUACAUGAGGAUCACCCAUGUUAGUAAUAUACAUUGGUAAGAAGGCCCAAUCAUAAGG,,,apparent Kd [1]: 0.0346 µM; apparent Kd [2]: 0.0251 µM
AACAGACGAGACGAUACCAGUCUCUUAGCGCACAUGAGGAUCACCCAUGUUGGCAAGCUCGACCCUUGGCAGCGUACCUUUGAUC,,,apparent Kd [7]: 0.0244 µM; apparent Kd [8]: 0.014 µM
GCAUAGUAAAAUGAUACCAGAGUCAAAACAGACAUGAGGAUCACCCAUGUGCAUAUACAACUCCCUUGGCAGCAUUAAAACGGGA,,,apparent Kd [7]: 0.0171 µM; apparent Kd [8]: 0.013 µM
CCAAAGUAAGGAUAUCGAAGAACCACAACCGACGGAACGAACGAGAAGGUACAUGAGGAUCACCCAUGUGAUAG,0.0116,0.0197,
AAAGAACAAGGAUAUACAUGAGGAUCACCCAUGUCACAGAUAGUAGAACCACAAGCAUGUAGAAGGUGAGUCUA,0.0115,0.00961,
